Measured values taken from ChEMBL document CHEMBL5715953, “A Potent, Selective, and Cell-Active Inhibitor of Human Type I Protein Arginine Methyltransferases” (ACS Chem Biol, 2016).
Calls of active or inactive are those of the source. The rule behind the calls is not given here.

How the values were obtained:
[1] = target: T1, Protein arginine N-methyltransferase 6 (Homo sapiens, UniProt Q96LA8); test: Inhibition of human PRMT6 using (3H) methylated biotin labelled peptide as substrate incubated for 30 mins in presence of 3H-SAM by scintillation proximity assay
T1 sequence (Q96LA8 whole entry): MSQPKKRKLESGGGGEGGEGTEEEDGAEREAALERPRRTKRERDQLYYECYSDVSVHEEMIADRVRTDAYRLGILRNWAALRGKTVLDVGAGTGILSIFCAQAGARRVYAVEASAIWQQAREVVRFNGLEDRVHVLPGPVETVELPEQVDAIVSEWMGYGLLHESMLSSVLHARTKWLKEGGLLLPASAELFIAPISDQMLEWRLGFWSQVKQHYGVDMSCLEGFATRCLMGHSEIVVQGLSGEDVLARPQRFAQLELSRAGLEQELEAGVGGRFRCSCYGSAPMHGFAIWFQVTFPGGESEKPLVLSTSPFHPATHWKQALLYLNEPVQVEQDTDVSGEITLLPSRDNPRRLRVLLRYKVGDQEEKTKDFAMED

[2] = test system: HEK293; test: Cytotoxicity in human HEK293 cells assessed as inhibition of cell growth at 1 uM incubated for 4 days by phase contrast cell imaging analysis; assay type: toxicity, cell-based; details: hek293, 96 h, time 4 day
[3] = target: T2, Histone-arginine methyltransferase CARM1 (Homo sapiens, UniProt Q86X55); test: Inhibition of human PRMT4 assessed as inhibition constant using peptide as substrate
T2 sequence (Q86X55 whole entry): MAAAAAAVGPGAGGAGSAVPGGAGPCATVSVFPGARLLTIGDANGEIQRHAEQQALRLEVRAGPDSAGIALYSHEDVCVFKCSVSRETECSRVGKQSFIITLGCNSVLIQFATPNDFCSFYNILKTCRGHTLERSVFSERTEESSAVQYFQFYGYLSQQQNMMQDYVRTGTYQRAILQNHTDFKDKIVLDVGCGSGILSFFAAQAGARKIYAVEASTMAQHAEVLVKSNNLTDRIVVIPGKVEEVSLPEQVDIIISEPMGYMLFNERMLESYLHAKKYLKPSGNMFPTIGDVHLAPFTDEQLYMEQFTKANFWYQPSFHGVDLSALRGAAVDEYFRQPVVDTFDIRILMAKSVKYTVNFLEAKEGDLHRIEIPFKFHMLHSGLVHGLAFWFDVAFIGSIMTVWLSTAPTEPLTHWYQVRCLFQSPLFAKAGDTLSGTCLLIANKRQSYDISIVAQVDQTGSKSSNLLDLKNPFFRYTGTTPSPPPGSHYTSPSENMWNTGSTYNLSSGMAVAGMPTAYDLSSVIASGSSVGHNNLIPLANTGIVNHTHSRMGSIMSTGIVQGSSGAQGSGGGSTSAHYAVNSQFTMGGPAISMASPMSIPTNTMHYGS

[4] = target: Tudor domain-containing protein 3 (Homo sapiens) (UniProt Q9H7E2)
Sequence of Tudor domain-containing protein 3 (Homo sapiens) (Q9H7E2 whole entry, the tested form may be a part): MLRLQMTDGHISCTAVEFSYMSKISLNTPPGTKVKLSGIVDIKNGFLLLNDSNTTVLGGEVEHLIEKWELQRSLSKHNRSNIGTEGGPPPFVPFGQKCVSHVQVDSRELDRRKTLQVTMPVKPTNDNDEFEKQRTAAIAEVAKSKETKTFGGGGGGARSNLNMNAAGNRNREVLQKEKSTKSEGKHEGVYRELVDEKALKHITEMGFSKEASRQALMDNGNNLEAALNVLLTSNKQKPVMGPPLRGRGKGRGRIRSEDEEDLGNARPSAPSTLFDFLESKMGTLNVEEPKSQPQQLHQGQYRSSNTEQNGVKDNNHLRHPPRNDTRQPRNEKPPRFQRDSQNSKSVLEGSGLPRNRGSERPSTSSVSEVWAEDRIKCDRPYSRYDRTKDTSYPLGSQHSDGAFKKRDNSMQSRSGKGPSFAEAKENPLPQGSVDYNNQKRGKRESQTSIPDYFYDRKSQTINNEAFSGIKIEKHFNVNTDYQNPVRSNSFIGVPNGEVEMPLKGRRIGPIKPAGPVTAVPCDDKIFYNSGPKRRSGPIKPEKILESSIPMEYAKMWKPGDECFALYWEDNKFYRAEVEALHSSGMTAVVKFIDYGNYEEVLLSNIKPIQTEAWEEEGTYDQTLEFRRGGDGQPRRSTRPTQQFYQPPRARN

[5] = test system: HFF; test: Cytotoxicity in human HFF cells assessed as cell confluency at <=1 uM incubated for 96 hrs by phase contrast cell imaging analysis; assay type: toxicity, cell-based
[6] = target: T2, Histone-arginine methyltransferase CARM1; test: Inhibition of human PRMT4 assessed as inhibition constant in presence of cofactor SAM
[7] = test system: HEK293; details: Homo sapiens, dose 333.0 nM, time 20.0 hrs
[8] = test system: MCF7; test: Antiproliferative activity against human MCF7 cells assessed as decrease in cell number at 0.1 uM incubated for 10 days by vybrant dye cycle green/ Enzo-nuclear-ID red staining based live cell imaging analysis relative to control; assay type: functional; parameters: scale not given: the % may be the effect or the level left; details: time 10 day
[9] = target: T3, Protein arginine N-methyltransferase 8 (Homo sapiens, UniProt Q9NR22); test: Inhibition of human PRMT8 assessed as inhibition constant using peptide as substrate
T3 sequence (Q9NR22 whole entry): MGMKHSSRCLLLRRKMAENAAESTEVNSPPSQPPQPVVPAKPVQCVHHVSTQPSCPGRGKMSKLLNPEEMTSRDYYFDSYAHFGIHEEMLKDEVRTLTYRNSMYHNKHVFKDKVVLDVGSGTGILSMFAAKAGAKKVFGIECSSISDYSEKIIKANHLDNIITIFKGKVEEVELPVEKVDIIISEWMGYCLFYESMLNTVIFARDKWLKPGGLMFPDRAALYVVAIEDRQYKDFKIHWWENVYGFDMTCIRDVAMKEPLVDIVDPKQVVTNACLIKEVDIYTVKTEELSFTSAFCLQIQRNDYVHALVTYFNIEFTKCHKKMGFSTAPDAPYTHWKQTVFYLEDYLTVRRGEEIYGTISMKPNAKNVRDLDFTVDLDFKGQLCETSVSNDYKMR

[10] = target: Polycomb protein EED (Homo sapiens) (UniProt O75530)
Sequence of Polycomb protein EED (Homo sapiens) (O75530 2-441 limits assumed): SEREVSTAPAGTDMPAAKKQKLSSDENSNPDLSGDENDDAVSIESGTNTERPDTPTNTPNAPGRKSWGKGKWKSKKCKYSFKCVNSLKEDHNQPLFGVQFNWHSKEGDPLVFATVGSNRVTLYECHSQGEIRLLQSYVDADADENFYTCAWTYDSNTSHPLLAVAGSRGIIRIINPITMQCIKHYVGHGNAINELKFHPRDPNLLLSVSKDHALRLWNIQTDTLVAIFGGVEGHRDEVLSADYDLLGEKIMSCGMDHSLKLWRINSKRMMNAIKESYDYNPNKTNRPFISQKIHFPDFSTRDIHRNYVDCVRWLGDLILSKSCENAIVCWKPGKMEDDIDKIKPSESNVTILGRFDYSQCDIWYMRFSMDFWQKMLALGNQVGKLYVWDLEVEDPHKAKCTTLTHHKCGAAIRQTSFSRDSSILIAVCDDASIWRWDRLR

[11] = target: T1, Protein arginine N-methyltransferase 6; test: Inhibition of human PRMT6 assessed as inhibition constant using peptide as substrate
[12] = target: Peregrin (Homo sapiens) (UniProt P55201)
Sequence of Peregrin (Homo sapiens) (P55201 whole entry): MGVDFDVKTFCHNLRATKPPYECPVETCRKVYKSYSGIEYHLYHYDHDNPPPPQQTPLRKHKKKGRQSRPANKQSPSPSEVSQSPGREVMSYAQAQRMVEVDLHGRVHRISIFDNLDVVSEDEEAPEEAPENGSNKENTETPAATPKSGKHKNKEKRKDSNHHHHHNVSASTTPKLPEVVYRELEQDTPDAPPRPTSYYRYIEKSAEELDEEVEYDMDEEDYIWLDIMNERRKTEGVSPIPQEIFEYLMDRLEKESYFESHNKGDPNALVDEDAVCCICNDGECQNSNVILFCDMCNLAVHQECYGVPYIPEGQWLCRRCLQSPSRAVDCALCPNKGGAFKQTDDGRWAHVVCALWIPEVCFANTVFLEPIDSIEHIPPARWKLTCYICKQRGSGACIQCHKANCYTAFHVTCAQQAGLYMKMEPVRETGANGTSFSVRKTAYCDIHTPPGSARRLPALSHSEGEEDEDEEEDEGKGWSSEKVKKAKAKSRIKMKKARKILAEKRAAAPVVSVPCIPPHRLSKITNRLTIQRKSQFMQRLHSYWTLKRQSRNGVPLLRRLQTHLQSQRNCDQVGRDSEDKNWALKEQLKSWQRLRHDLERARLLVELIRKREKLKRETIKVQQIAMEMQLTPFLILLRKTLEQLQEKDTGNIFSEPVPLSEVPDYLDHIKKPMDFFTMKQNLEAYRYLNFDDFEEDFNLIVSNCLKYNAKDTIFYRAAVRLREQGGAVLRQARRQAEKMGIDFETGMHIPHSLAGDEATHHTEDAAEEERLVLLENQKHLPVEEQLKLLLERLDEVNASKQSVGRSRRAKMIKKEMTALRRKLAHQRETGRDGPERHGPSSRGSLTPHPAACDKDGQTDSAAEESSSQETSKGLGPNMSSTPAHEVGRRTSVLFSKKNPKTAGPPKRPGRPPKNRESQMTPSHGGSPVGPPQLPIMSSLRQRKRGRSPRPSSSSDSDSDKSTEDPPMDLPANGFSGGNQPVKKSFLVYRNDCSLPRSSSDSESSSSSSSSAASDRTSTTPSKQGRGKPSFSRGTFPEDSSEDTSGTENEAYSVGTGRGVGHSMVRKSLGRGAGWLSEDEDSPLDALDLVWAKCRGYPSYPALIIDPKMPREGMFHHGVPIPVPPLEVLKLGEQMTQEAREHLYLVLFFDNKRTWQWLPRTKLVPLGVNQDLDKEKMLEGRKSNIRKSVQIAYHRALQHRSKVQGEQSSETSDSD

[13] = target: T1, Protein arginine N-methyltransferase 6; test: Inhibition of human PRMT6 assessed as inhibition constant in presence of cofactor SAM
[14] = target: T2, Histone-arginine methyltransferase CARM1; test: Inhibition of human PRMT4 using (3H) methylated biotin labelled peptide as substrate in presence of 3H-SAM by scintillation proximity assay
Outline: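 Scintillation proximity assay: 3H-SAM as methyl donor, with non-tritiated SAM added when needed. The 3H-methylated biotinylated peptide is captured on streptavidin/scintillant-coated plates and read as counts per minute. IC50 comes from compound titration under balanced conditions, with substrate and cofactor at their Km values. Run in triplicate, mean ± SD. Ki is derived from IC50.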

[15] = target: T3, Protein arginine N-methyltransferase 8; test: Inhibition of human PRMT8 assessed as inhibition constant in presence of cofactor SAM
[16] = target: Growth/differentiation factor 2 (Homo sapiens) (UniProt Q9UK05)
[17] = target: T2, Histone-arginine methyltransferase CARM1; test: Binding affinity to human PRMT4 assessed as inhibition constant using (3H) methylated biotin labelled peptide as substrate in presence of 3H-SAM by scintillation proximity assay
[18] = target: Staphylococcal nuclease domain-containing protein 1 (Homo sapiens) (UniProt Q7KZF4)
Sequence of Staphylococcal nuclease domain-containing protein 1 (Homo sapiens) (Q7KZF4 whole entry, the tested form may be a part): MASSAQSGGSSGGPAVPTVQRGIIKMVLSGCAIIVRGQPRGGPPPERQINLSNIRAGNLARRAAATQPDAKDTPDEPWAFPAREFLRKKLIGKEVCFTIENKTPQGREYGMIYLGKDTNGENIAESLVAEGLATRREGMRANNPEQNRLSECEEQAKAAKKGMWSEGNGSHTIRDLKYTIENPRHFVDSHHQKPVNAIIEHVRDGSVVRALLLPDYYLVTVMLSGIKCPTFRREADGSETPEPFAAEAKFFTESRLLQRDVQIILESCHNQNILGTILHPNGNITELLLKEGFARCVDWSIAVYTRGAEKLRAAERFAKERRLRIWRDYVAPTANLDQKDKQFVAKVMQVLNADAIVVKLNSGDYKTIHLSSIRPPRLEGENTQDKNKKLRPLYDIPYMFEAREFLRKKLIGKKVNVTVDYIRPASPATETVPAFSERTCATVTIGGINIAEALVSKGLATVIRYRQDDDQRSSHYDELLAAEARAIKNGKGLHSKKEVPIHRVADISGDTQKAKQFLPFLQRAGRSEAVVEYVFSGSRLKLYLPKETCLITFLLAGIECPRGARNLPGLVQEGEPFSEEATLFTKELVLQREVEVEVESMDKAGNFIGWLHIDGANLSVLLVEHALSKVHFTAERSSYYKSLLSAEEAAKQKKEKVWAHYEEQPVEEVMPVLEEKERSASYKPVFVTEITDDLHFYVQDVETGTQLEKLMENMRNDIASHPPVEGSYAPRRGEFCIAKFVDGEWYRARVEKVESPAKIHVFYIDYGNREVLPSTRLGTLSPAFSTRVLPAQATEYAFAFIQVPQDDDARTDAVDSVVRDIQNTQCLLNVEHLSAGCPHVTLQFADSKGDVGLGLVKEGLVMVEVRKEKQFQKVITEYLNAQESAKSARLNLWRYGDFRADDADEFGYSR

[19] = target: T3, Protein arginine N-methyltransferase 8; test: Binding affinity to human PRMT8 assessed as inhibition constant using (3H) methylated biotin labelled peptide as substrate in presence of 3H-SAM by scintillation proximity assay
Outline: (§1)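 Scintillation proximity assay: 3H-SAM as methyl donor, with non-tritiated SAM added when needed. The 3H-methylated biotinylated peptide is captured on streptavidin/scintillant-coated plates and read as counts per minute. IC50 comes from compound titration under balanced conditions, with substrate and cofactor at their Km values. Run in triplicate, mean ± SD. Ki is derived from IC50. A lower enzyme level (5 nM) is used for some potent compounds.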

[20] = target: RNA-binding protein FXR1 (Homo sapiens) (UniProt P51114)
[21] = target: WD repeat-containing protein 5 (Homo sapiens) (UniProt P61964)
[22] = target: E3 ubiquitin-protein ligase UHRF1 (Homo sapiens) (UniProt Q96T88)
Sequence of E3 ubiquitin-protein ligase UHRF1 (Homo sapiens) (Q96T88 whole entry, the tested form may be a part): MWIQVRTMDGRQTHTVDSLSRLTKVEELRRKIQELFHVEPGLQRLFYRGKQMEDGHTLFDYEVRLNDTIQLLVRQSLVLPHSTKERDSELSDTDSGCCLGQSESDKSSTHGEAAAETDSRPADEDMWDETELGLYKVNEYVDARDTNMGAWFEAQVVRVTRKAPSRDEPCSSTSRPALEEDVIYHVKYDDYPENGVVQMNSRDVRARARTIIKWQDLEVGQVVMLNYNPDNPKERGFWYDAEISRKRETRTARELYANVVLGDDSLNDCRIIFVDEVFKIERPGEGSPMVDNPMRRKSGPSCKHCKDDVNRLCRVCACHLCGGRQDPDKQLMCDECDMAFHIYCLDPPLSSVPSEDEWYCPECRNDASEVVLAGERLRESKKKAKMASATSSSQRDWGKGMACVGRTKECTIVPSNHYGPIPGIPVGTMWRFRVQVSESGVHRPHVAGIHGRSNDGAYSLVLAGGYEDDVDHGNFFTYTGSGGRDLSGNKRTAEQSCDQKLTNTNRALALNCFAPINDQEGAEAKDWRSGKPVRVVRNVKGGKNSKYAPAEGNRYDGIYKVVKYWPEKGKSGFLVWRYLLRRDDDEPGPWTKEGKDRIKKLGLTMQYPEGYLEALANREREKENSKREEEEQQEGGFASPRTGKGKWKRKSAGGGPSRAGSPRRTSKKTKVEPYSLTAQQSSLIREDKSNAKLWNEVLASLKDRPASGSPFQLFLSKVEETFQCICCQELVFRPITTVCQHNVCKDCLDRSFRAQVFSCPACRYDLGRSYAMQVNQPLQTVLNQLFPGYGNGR

[23] = target: AT-rich interactive domain-containing protein 4A (Homo sapiens) (UniProt P29374)
[24] = target: T3, Protein arginine N-methyltransferase 8; test: Inhibition of human PRMT8 using (3H) methylated biotin labelled peptide as substrate in presence of 3H-SAM by scintillation proximity assay; outline: as §1
[25] = test system: HEK293; details: Homo sapiens, dose 1000.0 nM, time 20.0 hrs

**Q.** Which results are given for `CC(C)Oc1ccc(-c2c[nH]cc2CN(C)CCN)cc1`?
**A.** IC50 [1]: Not Active; Activity [2]: Toxic; IC50 [3]: Not Active; deltaTm [4]: inactive; Activity [5]: Non-Toxic; IC50 [6]: Not Active; inhibition [7]: Active; Activity [8]: 30%; IC50 [9]: Not Active; deltaTm [10]: inactive; IC50 [11]: Not Active; ΔTm [12]: -0.3 °C; IC50 [13]: Not Active; IC50 [14]: 83 nM; IC50 [15]: Not Active; ΔTm [16]: -3 °C; Ki [17]: 23 nM; deltaTm [18]: inactive; Ki [19]: 1.3 nM; deltaTm [20]: inactive; ΔTm [21]: -1.3 °C; ΔTm [22]: -1.5 °C; deltaTm [23]: inactive; IC50 [24]: 5 nM; inhibition [25]: Active
